Measured values from different studies.
HTR2B: 5-hydroxytryptamine receptor 2B (HTR2B, Homo sapiens, UniProt P41595)
HTR2C: 5-hydroxytryptamine receptor 2C (HTR2C, Homo sapiens, UniProt P28335)

SMILES	target	observed	mode	technique	concentration	quantity	value
c1cncc([C@@H]2CCCN2)c1	HTR2B	ligand displacement			50 µM	inhibition	-2.22%
CCOC(=O)Cc1c2c3c(cc(OC)c(OC)c3c3cc(OC)c(OC)cc13)CCN2C	HTR2C	ligand displacement		radioligand	10 µM	inhibition	6%
CCCC(NCCc1cc(OC)c(C#N)cc1OC)c1ccccc1O (stereo not drawn)	HTR2C	calcium signal	agonist			Emax	56%
CN1CCC[C@H]1c1cccnc1	HTR2C	ligand displacement			50 µM	inhibition	-24.7%
COc1cc2c3c(c1OC)-c1c(OC)ccc(Br)c1CC3N(C)CC2 (stereo not drawn)	HTR2B	ligand displacement		radioligand	10 µM	inhibition	88%
CC(C)CC(=O)OC[C@H]1O[C@@](C#N)(c2ccc3c(N)ncnn23)[C@H](O)[C@@H]1O	Prostaglandin G/H synthase 1 (PTGS1, Homo sapiens, UniProt P23219)	enzyme activity	inhibitor		20 µM	inhibition	6%
[2H]c1c([2H])c([C@]2([2H])CCCN2C(=O)C(C)(C)Oc2ccc3cn[nH]c3c2)c([2H])c([2H])c1C([2H])([2H])[2H]	Serine/threonine-protein kinase Nek6 (NEK6, Homo sapiens, UniProt Q9HC98)	binding		competition with immobilised ligand	1 µM	remaining binding	100%
COc1cc2c3c(c1OC)-c1c(cccc1OC)CC3N(C)CC2 (racemic)	HTR2C	ligand displacement		radioligand	10 µM	inhibition	51%
Nc1ncnc2c1ncn2[C@@H]1O[C@H](C[C@@H](N)CC[C@H](N)C(=O)O)[C@@H](O)[C@H]1O	mRNA cap guanine-N(7) methyltransferase (RNMT, Homo sapiens, UniProt O43148)	enzyme activity	inhibitor		3.125 µM	inhibition	40.9%
CC[C@H](C)[C@H](NC(=O)[C@H](CO)NC(=O)[C@H](Cc1ccc(O)cc1)NC(=O)[C@H](CC(=O)O)NC(=O)[C@H](CO)NC(=O)[C@@H](NC(=O)[C@H](Cc1ccccc1)NC(=O)[C@@H](NC(=O)CNC(=O)[C@H](CCC(=O)O)NC(=O)[C@@H](C)NC(=O)[C@@H](N)Cc1ccc(O)cc1)[C@@H](C)O)[C@@H](C)CC)C(=O)N[C@@H](C)C(=O)N[C@@H](CCSC)C(=O)N[C@@H](CC(=O)O)C(=O)N[C@@H](CCCCN)C(=O)N[C@H](C(=O)N[C@@H](Cc1c[nH]cn1)C(=O)N[C@@H](CCC(N)=O)C(=O)N[C@@H](CCC(N)=O)C(=O)N[C@@H](CC(=O)O)C(=O)N[C@@H](Cc1ccccc1)C(=O)N[C@H](C(=O)N[C@@H](CC(N)=O)C(=O)N[C@@H](Cc1c[nH]c2ccccc12)C(=O)N[C@@H](CC(C)C)C(=O)N[C@@H](CC(C)C)C(=O)N[C@@H](C)C(=O)N[C@@H](CCC(N)=O)C(=O)NCC(=O)N1CCC[C@H]1C(=O)N[C@@H](CO)C(=O)N[C@@H](CO)C(=O)NCC(=O)N[C@@H](C)C(=O)N1CCC[C@H]1C(=O)N1CCC[C@H]1C(=O)N1CCC[C@H]1C(=O)N[C@@H](CO)C(=O)N[C@@H](CCCCN)C(N)=O)C(C)C)[C@@H](C)CC	Glucagon receptor (Mus musculus, UniProt Q61606)	cAMP	agonist			Emax	< 20%
COc1cc(C(F)(F)F)c(OC)cc1C1CCCNC1 (stereo not drawn)	HTR2C	calcium signal	agonist			Emax	31%
COc1cc2c3c(c1OC)-c1c(OC)ccc(O)c1CC3N(C)CC2 (stereo not drawn)	HTR2C	ligand displacement		radioligand	10 µM	inhibition	60%
